*1 amine or outer side, *2 acyl side, *3 side chain or, on linkers, in order; H or OH if unused. Where a SMILES comes first, the peptide text is derived from it. Bridges are numbered along the chain shown (N, C = ends). [ ]: non-standard residue; d: D form. The star is where a group is joined. 5FAM = O=C1OC2(c3ccc(O)cc3Oc3cc(O)ccc32)c2ccc(C(=O)*)cc21; Ala(indol-2-yl) = N[C@@H](Cc1cc2ccccc2[nH]1)C(=O)O; Phe(3-CF3) = N[C@@H](Cc1cccc(C(F)(F)F)c1)C(=O)O; Phe(3-Ph) = N[C@@H](Cc1cccc(-c2ccccc2)c1)C(=O)O; hhhhLys = O=C([C@H](CCCCCCCCN[*:3])N[*:1])[*:2]; X2 = CC(C)Cc1cccc(C[C@H](N[*:1])C(=O)[*:2])c1; Phe(3,5-F2) = N[C@@H](Cc1cc(F)cc(F)c1)C(=O)O; X1 = CCc1cccc(C[C@H](N[*:1])C(=O)[*:2])c1; Phe(3-Cl) = N[C@@H](Cc1cccc(Cl)c1)C(=O)O; Phe(4-Cl) = N[C@@H](Cc1ccc(Cl)cc1)C(=O)O; NH(CH2)9CO = O=C(CCCCCCCCCN[*:1])[*:2]; Phe(2-Cl) = N[C@@H](Cc1ccccc1Cl)C(=O)O; Phe(3-F) = N[C@@H](Cc1cccc(F)c1)C(=O)O; Phe(3-Me) = Cc1cccc(C[C@H](N)C(=O)O)c1; Phe(4-F) = N[C@@H](Cc1ccc(F)cc1)C(=O)O; Phe(2-F) = N[C@@H](Cc1ccccc1F)C(=O)O; Cha = N[C@@H](CC1CCCCC1)C(=O)O; AEEEA = NCCOCCOCCOCC(=O)O; Ac4c = NC1(C(=O)O)CCC1

IC50, Ki and Kd data for 19 molecules are collected here from ChEMBL document CHEMBL2311406, “Structure-based design of high-affinity macrocyclic peptidomimetics to block the menin-mixed lineage leukemia 1 (MLL1) protein-protein interaction” (J Med Chem, 2013).

This test deals with T1, Menin (Homo sapiens, UniProt O00255).
T1 sequence (O00255 whole entry): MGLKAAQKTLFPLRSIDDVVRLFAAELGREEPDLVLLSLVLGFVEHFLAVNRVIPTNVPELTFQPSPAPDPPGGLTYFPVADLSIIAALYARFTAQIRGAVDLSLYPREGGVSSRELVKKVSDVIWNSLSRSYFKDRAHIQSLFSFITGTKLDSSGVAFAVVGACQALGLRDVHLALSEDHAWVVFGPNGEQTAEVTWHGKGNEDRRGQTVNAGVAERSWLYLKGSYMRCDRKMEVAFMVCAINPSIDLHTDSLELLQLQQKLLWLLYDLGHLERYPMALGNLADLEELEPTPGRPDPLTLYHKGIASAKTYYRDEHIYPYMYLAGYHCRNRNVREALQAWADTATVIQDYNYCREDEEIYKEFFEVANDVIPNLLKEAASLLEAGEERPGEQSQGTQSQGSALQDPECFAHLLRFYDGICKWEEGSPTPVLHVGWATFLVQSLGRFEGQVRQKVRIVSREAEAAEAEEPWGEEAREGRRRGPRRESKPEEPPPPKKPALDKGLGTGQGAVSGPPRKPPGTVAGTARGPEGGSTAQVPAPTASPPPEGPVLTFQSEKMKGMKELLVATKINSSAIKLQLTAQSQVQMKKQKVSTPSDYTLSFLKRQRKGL
The test is described as follows: Binding affinity to menin (unknown origin) after 60 mins by fluorescence polarization assay. In short, it runs like this:
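Competitive FP with fluorescein-labeled peptide tracers. Compound in DMSO (2% final) was added to a preincubated menin/tracer complex in 100 mM potassium phosphate pH 7.5 with 100 μg/mL bovine γ-globulin and 0.02% sodium azide. Menin/tracer/detergent were 30 nM/3 nM/0.005% Triton X-100 or 3 nM/2 nM/0.02% Tween-20. Ki was derived from the fitted IC50, probe Kd and assay concentrations.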
On the technique in general: In fluorescence polarisation assays a small probe gives low polarisation when free and higher when bound to something large.
One may read the IC50 as the concentration needed to halve the response being measured. Read a low IC50 as greater potency in that assay. For orientation: Ki means the dissociation constant of the complex between target and ligand, obtained from inhibition or displacement. The low end stands for higher affinity, the high end for lower affinity. For `N=C(N)NCCC[C@@H]1NC(=O)C2(CCC2)NC(=O)[C@@H]2CCCN2C(=O)[C@H](CC2CCCCC2)NC(=O)[C@@H](N)CCCCCCCCNC(=O)[C@@H]2CCCN2C1=O` (H-[hhhhLys][Cha]P[Ac4c]RP; lactam 1-C), the IC50 was 3.33 µM and the inhibition constant Ki turned out to be 0.862 µM.
In the case of `N=C(N)NCCC[C@@H]1NC(=O)C2(CCC2)NC(=O)[C@@H]2CCCN2C(=O)[C@H](Cc2ccccc2Cl)NC(=O)[C@@H](N)CCCCCCCCNC(=O)[C@@H]2CCCN2C1=O` (H-[hhhhLys][Phe(2-Cl)]P[Ac4c]RP; lactam 1-C), the IC50 was 0.112 µM and the affinity, expressed as Ki, was 0.03 µM.
The matching figures for `N=C(N)NCCC[C@@H]1NC(=O)C2(CCC2)NC(=O)[C@@H]2CCCN2C(=O)[C@H](Cc2ccccc2F)NC(=O)[C@@H](N)CCCCCCCCNC(=O)[C@@H]2CCCN2C1=O` (H-[hhhhLys][Phe(2-F)]P[Ac4c]RP; lactam 1-C): 0.102 µM and 0.0275 µM.
As for `N=C(N)NCCC[C@@H]1NC(=O)C2(CCC2)NC(=O)[C@@H]2CCCN2C(=O)[C@H](Cc2cccc(C(F)(F)F)c2)NC(=O)[C@@H](N)CCCCCCCCNC(=O)[C@@H]2CCCN2C1=O` (H-[hhhhLys][Phe(3-CF3)]P[Ac4c]RP; lactam 1-C), the half-maximal inhibitory concentration (IC50) stood at 2.52 µM and the Ki was found to be 0.725 µM.
With `N=C(N)NCCC[C@@H]1NC(=O)C2(CCC2)NC(=O)[C@@H]2CCCN2C(=O)[C@H](Cc2cccc(Cl)c2)NC(=O)[C@@H](N)CCCCCCCCNC(=O)[C@@H]2CCCN2C1=O` (H-[hhhhLys][Phe(3-Cl)]P[Ac4c]RP; lactam 1-C), the IC50 was 0.159 µM and the Ki worked out at 0.0446 µM.
Molecule `N=C(N)NCCC[C@@H]1NC(=O)C2(CCC2)NC(=O)[C@@H]2CCCN2C(=O)[C@H](Cc2cccc(F)c2)NC(=O)[C@@H](N)CCCCCCCCNC(=O)[C@@H]2CCCN2C1=O` (H-[hhhhLys][Phe(3-F)]P[Ac4c]RP; lactam 1-C) showed an IC50 of 0.0251 µM and a Ki of 0.0068 µM.
On to `Cc1cccc(C[C@@H]2NC(=O)[C@@H](N)CCCCCCCCNC(=O)[C@@H]3CCCN3C(=O)[C@H](CCCNC(=N)N)NC(=O)C3(CCC3)NC(=O)[C@@H]3CCCN3C2=O)c1` (H-[hhhhLys][Phe(3-Me)]P[Ac4c]RP; lactam 1-C), for which the IC50 is 1.15 µM and the Ki was determined as 0.332 µM.
The corresponding values for `N=C(N)NCCC[C@@H]1NC(=O)C2(CCC2)NC(=O)[C@@H]2CCCN2C(=O)[C@H](Cc2cccc(-c3ccccc3)c2)NC(=O)[C@@H](N)CCCCCCCCNC(=O)[C@@H]2CCCN2C1=O` (H-[hhhhLys][Phe(3-Ph)]P[Ac4c]RP; lactam 1-C) are 39.4 µM and 14 µM.
Turning to `N=C(N)NCCC[C@@H]1NC(=O)C2(CCC2)NC(=O)[C@@H]2CCCN2C(=O)[C@H](Cc2ccc(Cl)cc2)NC(=O)[C@@H](N)CCCCCCCCNC(=O)[C@@H]2CCCN2C1=O` (H-[hhhhLys][Phe(4-Cl)]P[Ac4c]RP; lactam 1-C), the IC50 was 2.01 µM and the affinity, expressed as Ki, was 0.549 µM.
The matching figures for `N=C(N)NCCC[C@@H]1NC(=O)C2(CCC2)NC(=O)[C@@H]2CCCN2C(=O)[C@H](Cc2ccc(F)cc2)NC(=O)[C@@H](N)CCCCCCCCNC(=O)[C@@H]2CCCN2C1=O` (H-[hhhhLys][Phe(4-F)]P[Ac4c]RP; lactam 1-C): 0.422 µM and 0.123 µM.
As for `CCc1cccc(C[C@@H]2NC(=O)[C@@H](N)CCCCCCCCNC(=O)[C@@H]3CCCN3C(=O)[C@H](CCCNC(=N)N)NC(=O)C3(CCC3)NC(=O)[C@@H]3CCCN3C2=O)c1` (H-[hhhhLys][X1]P[Ac4c]RP; lactam 1-C), the IC50 was found to be 4.61 µM and the Ki amounted to 1.33 µM.
Molecule `CC(C)Cc1cccc(C[C@@H]2NC(=O)[C@@H](N)CCCCCCCCNC(=O)[C@@H]3CCCN3C(=O)[C@H](CCCNC(=N)N)NC(=O)C3(CCC3)NC(=O)[C@@H]3CCCN3C2=O)c1` (H-[hhhhLys][X2]P[Ac4c]RP; lactam 1-C) yielded an IC50 of 36 µM and a Ki of 11.6 µM.
The corresponding values for `C[C@@H]1NC(=O)[C@@H]2CCCN2C(=O)[C@H](Cc2ccccc2)NC(=O)CCCCCCCCCNC(=O)[C@@H]2CCCN2C(=O)[C@H](CCCNC(=N)N)NC1=O` (cyclo(ARP[NH(CH2)9CO]FP)) are 6.45 µM and 1.84 µM.
For orientation: Kd means the equilibrium constant for the complex coming apart. A lower Kd goes with tighter binding. Molecule `N=C(N)NCCC[C@H](NC(=O)COCCOCCOCCNC(=O)c1ccc2c(c1)C(=O)OC21c2ccc(O)cc2Oc2cc(O)ccc21)C(=O)N[C@@H](Cc1cc2ccccc2[nH]1)C(=O)N[C@H]1CCCCCCCCNC(=O)[C@@H]2CCCN2C(=O)[C@H](CCCNC(=N)N)NC(=O)C2(CCC2)NC(=O)[C@@H]2CCCN2C(=O)[C@H](Cc2cc(F)cc(F)c2)NC1=O` ({5FAM-AEEEA}-R[Ala(indol-2-yl)][hhhhLys][Phe(3,5-F2)]P[Ac4c]RP; lactam 3-C) came in with a Kd of 0.0014 µM. That is a single-digit nanomolar value.
For Ac-RFPARP-NH2, the IC50 was found to be 9.57 µM and the Ki turned out to be 2.85 µM.
For Ac-RWRFPAR-NH2, the IC50 came to 85.3 µM and the Ki worked out at 25.5 µM.
Consider Ac-RWRFPARP-NH2, for which the IC50 came out at 0.232 µM and the Ki is 0.0711 µM.
In turn, Ac-RWRFPARPGTGRR-NH2 yielded an IC50 of 0.0114 µM and a Ki of 0.0029 µM.
In the case of Ac-WRFPARP-NH2, the IC50 stood at 1.06 µM and affinity was put at a Ki of 0.311 µM.
